Published values pooled from the literature.
Each line is one published result; the experiments were not run side by side.
Read-out: enzyme activity
Mode: inhibitor
EGFR L858R/T790M: Epidermal growth factor receptor (EGFR, Homo sapiens, UniProt P00533, L858R/T790M)
EGFR: Epidermal growth factor receptor (EGFR, Homo sapiens, UniProt P00533)
EGFR L858R: Epidermal growth factor receptor (EGFR, Homo sapiens, UniProt P00533, L858R)

| Structure (SMILES) | target | method | concentration | inhibition [%] |
| --- | --- | --- | --- | --- |
| C/C=C/C(=O)Nc1cc(Nc2nc(Nc3cnn(C)c3)c3sccc3n2)c(OC)cc1N(C)CCN(C)C | EGFR L858R/T790M | ELISA | 0.1 µM | 18.3 |
| CN(C)C1CCN(CC#Cc2nn(C3CCCC3)c3nc(NCc4ccccc4)ncc23)C1 (stereo not shown) | EGFR | FRET | 0.1 µM | 14 |
| C=CC(=O)Nc1cc(Nc2nc(Nc3cnn(C)c3)c3sccc3n2)c(OC)cc1N(C)CCN(C)C | EGFR L858R/T790M | ELISA | 0.1 µM | 6.7 |
| COc1cc(-c2cc(-c3ccc(N4CCNCC4)cc3)cnc2N)cc(OC)c1OC | Epidermal growth factor receptor (EGFR, Homo sapiens, UniProt P00533, T790M) | – | 1 µM | 4 |
| C=C(Cl)C(=O)Nc1cc(Nc2nc(N3CCOCC3)c3sccc3n2)c(OC)cc1N(C)CCN(C)C | EGFR L858R/T790M | ELISA | 0.1 µM | 57.8 |
| O=C(CSc1nc2nccnc2c(=O)n1CCc1ccccc1)Nc1nccs1 | EGFR | – | 10 µM | -2 |
| C=CC(=O)Nc1cc(Nc2nc(N3CCc4sccc4C3)c3cccnc3n2)c(OC)cc1N1CCN(CC)CC1 | EGFR L858R/T790M | ELISA | 0.1 µM | 23.4 |
| COc1cc2ncnc(Nc3cccc(OCCn4ccnc4[N+](=O)[O-])c3)c2cc1OCCCN1CCOCC1 | EGFR | FRET | 1 µM | 30 |
| COc1cc2ncnc(Nc3ccc(Oc4ccccc4)c(C)c3C)c2cc1OC | Epidermal growth factor receptor (EGFR, Homo sapiens, UniProt P00533, L861Q) | – | 1 µM | 86 |
| C=CC(=O)Nc1cc(Nc2nccc(Nc3cc(Cl)c(F)cc3C(C)(C)O)n2)c(OC)cc1N1CC[C@@H](N(C)C)C1 | EGFR | – | 1 µM | 76 |
| CCOc1cc(-c2nncn2C)ccc1Nc1ncc2cc(C)nc(NCC(C)(C)C)c2n1 | EGFR | FRET | 1 µM | < 15 |
| COc1cc2ncnc(Nc3ccc(Oc4ccccc4)cc3C)c2cc1OC | EGFR L858R | – | 1 µM | 64 |
| CC/C(=N\NC(=O)NCc1cccc(O)c1)c1ccc(O)c(C)c1O | EGFR L858R | – | 0.1 µM | 0.5 |
